# Tests used:
# HepG2-TS = assay: CCK-8 cytotoxicity assay in HepG2 tumor spheres; type: cell-based, human
# Summary of the method: (§1)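 Cells seeded at 5×10^3/well and left overnight at 37°C to attach. They were then exposed for 48 h to graded concentrations of each agent alone or combined at fixed molar ratios (4:1, 2:1, 1:1, 1:2, 1:4). CCK-8 was added for about 2 h and A450 read. Viability = (AE–AB)/(AC–AB)×100%, using untreated and blank wells. HepG2 were grown in DMEM/10% FBS. Spheres were grown in DMEM-F12 with B27, ITS, 20 ng/mL EGF and bFGF, dissociated with Accutase and passed through a 100-µm sieve.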
# HepG2 cells [1] = assay: Colony formation assay; type: cell-based, human; settings: DOX and ELC 0.01 µM, 24 hours treatment, 8–10 days growth
# Summary of the method: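 HepG2 cells were maintained in DMEM with 10% FBS and penicillin/streptomycin at 37°C, 5% CO2. They were seeded at 1×10^5 cells/well, left overnight, then exposed 24 h to free or nanoparticle test compounds (each drug at 0.01 µM final). Cells were trypsinized, reseeded at 800 cells/well and grown 8–10 days at 37°C. Colonies were stained with 1% crystal violet for 20 min at room temperature and counted by microscope.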
# HepG2 cells [2] = assay: Tumor sphere formation assay; type: cell-based, human; settings: DOX and ELC 0.15 µM, 7 days
# Summary of the method: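 Trypsinized HepG2 cells were seeded at 500 cells/well in ultra-low-attachment wells in DMEM/F12 with 1× B27, 1× ITS, 20 ng/mL EGF and 20 ng/mL bFGF, then left overnight. Cells were exposed to free or nanoparticle test compounds (each drug at 0.15 µM final). After 7 days, tumor spheres were counted by microscope.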
# HepG2 cells [3] = assay: CCK-8 cytotoxicity assay in HepG2 cells; type: cell-based; settings: Homo sapiens, HepG2, 48 h
# Summary of the method: as §1
# [4] = Tissue distribution study in vivo; set-up: species or system BALB/c nude mice; settings: iv 10 µg DiR per mouse, 2–24 hours
# Summary of the method: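 Male BALB/c nude mice (4–6 weeks, about 20 g) bore subcutaneous right-back tumours from 2×10^6 HepG2 cells. At about 300 mm3 they were randomised to saline, free DiR or DiR-loaded nanoparticles, given as a single tail-vein injection. Imaging was under isoflurane at 745/820 nm excitation/emission, at 2, 4, 6, 8, 12 and 24 h. At 24 h, excised organs and tumours were imaged and quantified as total radiant efficiency.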
Compound,"IC50 (HepG2-TS; HepG2-TS, 48 hours, CCK-8) [µM]",number of colonies formed (HepG2 cells [1]),tumor sphere formation (HepG2 cells [2]),IC50 (HepG2 cells [3]) [µM],"IC50 (HepG2-TS; Homo sapiens, HepG2, 48 h) [µM]",DiR signals in real-time in vivo images [4]
"COc1cccc2c1C(=O)c1c(O)c3c(c(O)c1C2=O)C[C@@](O)(C(=O)CO)C[C@@H]3O[C@H]1C[C@H](N)[C@H](O)[C@H](C)O1 [DOX, doxorubicin]",0.477 ± 0.0514,reduced the formation of colonies compared with the control,decreased tumor sphere formation compared with that in the control,–,–,–
"COc1cc2c(cc1OC)CN(CCc1ccc(NC(=O)c3cccc4c(=O)c5cccc(OC)c5[nH]c34)cc1)CC2 [ELC, elacridar]",–,reduced the formation of colonies compared with the control,decreased tumor sphere formation compared with that in the control,9.27 ± 2.61,13.7 ± 4.27,–
CCCCCCCCCCCCCCCCCCN1/C(=C/C=C/C=C/C=C/C2=[N+](CCCCCCCCCCCCCCCCCC)c3ccccc3C2(C)C)C(C)(C)c2ccccc21.[I-] [free DiR],–,–,–,–,–,No obvious DiR signals

# Reference: article PMC6207383 (International Journal of Nanomedicine, 2018)
